Legend:
Type in all cases: functional
[1] = test system: Trichostrongylus axei; assay: Anthelmintic efficacy against Trichostrongylus axei (T.a) in sheep at dose of 0.025 mg/kg administered orally; 60-89%
Outline: (§1)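 Lambs were experimentally infected with mixed gastrointestinal nematodes: Haemonchus contortus, Ostertagia circumcincta, Trichostrongylus axei, T. colubriformis, Cooperia oncophora and Oesophagostomum columbianum. Dosing was oral, in mg/kg, with 3 sheep per dose group. An untreated infected group of 6 sheep served as reference, with worm burdens given as the geometric mean per lamb. Immature (EL4) and adult worms were scored separately.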

[2] = test system: Teladorsagia circumcincta; assay: Anthelmintic efficacy against adult Ostertagia circumcincta (O. c) in sheep at dose of 0.1 mg/kg administered orally; settings: route oral
Outline: (§2)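 Lambs experimentally infected with mixed gastrointestinal nematodes (H. contortus, O. circumcincta, T. axei, T. colubriformis, C. oncophora, Oe. columbianum) were dosed orally, 1–3 sheep per dose. An untreated infected group of 6 was included, with worm burdens given as the geometric mean number of worms per lamb. Efficacy was scored against adult and, where listed, EL4 stages.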

[3] = test system: Trichostrongylus axei; assay: Anthelmintic efficacy against Trichostrongylus axei (T.a) in sheep at dose of 0.05 mg/kg administered orally; settings: route oral; outline: as §1
[4] = test system: Teladorsagia circumcincta; assay: Anthelmintic efficacy against immature (EL4) Ostertagia circumcincta (O. c) in sheep at dose of 0.1 mg/kg administered orally; settings: route oral; outline: as §1
[5] = test system: Trichostrongylus colubriformis; assay: Minimal dose necessary to eliminate > 83% of Trichostrongylus colubriformis infection in gerbils
[6] = test system: Cooperia oncophora; assay: Anthelmintic efficacy against adult Cooperia oncopphora (C.o) in sheep at dose of 0.05 mg/kg administered orally; settings: route oral; outline: as §1
[7] = test system: Haemonchus contortus; assay: Anthelmintic efficacy against immature (EL4) Haemonchus contortus (H.c) in sheep at dose of 0.05 mg/kg administered orally; settings: route oral; outline: as §1
[8] = test system: Haemonchus contortus; assay: Anthelmintic efficacy against adult Haemonchus contortus (H.c) in sheep at dose of 0.05 mg/kg administered orally; settings: route oral; outline: as §1
[9] = test system: Haemonchus contortus; assay: Anthelmintic efficacy against immature (EL4) Haemonchus contortus (H.c) in sheep at dose of 0.1 mg/kg administered orally; settings: route oral; outline: as §1
[10] = test system: Trichostrongylus colubriformis; assay: Anthelmintic efficacy against Trichostrongylus colubriformis (T.c) in sheep at dose of 0.1 mg/kg administered orally; settings: route oral; outline: as §1
[11] = test system: Teladorsagia circumcincta; assay: Anthelmintic efficacy against immature (EL4) Ostertagia circumcincta (O. c) in sheep at dose of 0.05 mg/kg administered orally; settings: route oral; outline: as §1
[12] = test system: Cooperia oncophora; assay: Anthelmintic efficacy against immature (EL4) Cooperia oncopphora (C.o) in sheep at dose of 0.025 mg/kg administered orally; 0-19%; outline: as §1
[13] = test system: Trichostrongylus colubriformis; assay: Anthelmintic efficacy against Trichostrongylus colubriformis (T.c) in sheep at dose of 0.025 mg/kg administered orally; 60-89%; outline: as §1
[14] = test system: Haemonchus contortus; assay: Anthelmintic efficacy against adult Haemonchus contortus (H.c) in sheep at dose of 0.025 mg/kg administered orally; settings: route oral; outline: as §1
[15] = test system: Oesophagostomum columbianum; assay: Anthelmintic efficacy against Oseophagostomum columbianum (Oe. c) in sheep at dose of 0.025 mg/kg administered orally; settings: route oral; outline: as §1
[16] = test system: Teladorsagia circumcincta; assay: Anthelmintic efficacy against […] (EL4) Ostertagia circumcincta (O. c) in sheep at dose of 0.025 mg/kg administered orally; 60-89%; outline: as §1
[17] = test system: Haemonchus contortus; assay: Anthelmintic efficacy against adult Haemonchus contortus (H.c) in sheep at dose of 0.1 mg/kg administered orally; settings: route oral; outline: as §2
[18] = test system: Cooperia oncophora; assay: Anthelmintic efficacy against adult Cooperia oncopphora (C.o) in sheep at dose of 0.025 mg/kg administered orally; 20-59%; outline: as §1
[19] = test system: Trichostrongylus axei; assay: Anthelmintic efficacy against Trichostrongylus axei (T.a) in sheep at dose of 0.1 mg/kg administered orally; settings: route oral; outline: as §2
[20] = test system: Cooperia oncophora; assay: Anthelmintic efficacy against immature (EL4) Cooperia oncopphora (C.o) in sheep at dose of 0.05 mg/kg administered orally; settings: route oral; outline: as §1
[21] = test system: Trichostrongylus colubriformis; assay: Anthelmintic efficacy against Trichostrongylus colubriformis (T.c) in sheep at dose of 0.05 mg/kg administered orally; settings: route oral; outline: as §1
[22] = test system: Teladorsagia circumcincta; assay: Anthelmintic efficacy against adult Ostertagia circumcincta (O. c) in sheep at dose of 0.05 mg/kg administered orally; settings: route oral; outline: as §1
[23] = test system: Oesophagostomum columbianum; assay: Anthelmintic efficacy against Oseophagostomum columbianum (Oe. c) in sheep at dose of 0.1 mg/kg administered orally; settings: route oral; outline: as §2
[24] = test system: Cooperia oncophora; assay: Anthelmintic efficacy against immature (EL4) Cooperia oncopphora (C.o) in sheep at dose of 0.1 mg/kg administered orally; settings: route oral; outline: as §1
[25] = test system: Haemonchus contortus; assay: Anthelmintic efficacy against immature (EL4) Haemonchus contortus (H.c) in sheep at dose of 0.025 mg/kg administered orally; settings: route oral; outline: as §1
[26] = test system: Oesophagostomum columbianum; assay: Anthelmintic efficacy against Oseophagostomum columbianum (Oe. c) in sheep at dose of 0.05 mg/kg administered orally; settings: route oral; outline: as §1
[27] = test system: Teladorsagia circumcincta; assay: Anthelmintic efficacy against immature (EL4) Ostertagia circumcincta (O. c) in sheep at dose of 0.025 mg/kg administered orally; 20-59%; outline: as §1
[28] = test system: Cooperia oncophora; assay: Anthelmintic efficacy against adult Cooperia oncopphora (C.o) in sheep at dose of 0.1 mg/kg administered orally; settings: route oral; outline: as §1
[29] = test system: Cooperia oncophora; assay: Anthelmintic efficacy against adult Cooperia oncopphora (C.o) in sheep at dose of 0.05 mg/kg administered orally; 0-19%; outline: as §2
[30] = test system: Cooperia oncophora; assay: Anthelmintic efficacy against immature (EL4) Cooperia oncopphora (C.o) in sheep at dose of 0.1 mg/kg administered orally; 20-59%
[31] = test system: Trichostrongylus axei; assay: Anthelmintic efficacy against Trichostrongylus axei (T.a) in sheep at dose of 0.025 mg/kg administered orally; 0-19%; outline: as §2
[32] = test system: Trichostrongylus colubriformis; assay: Anthelmintic efficacy against Trichostrongylus colubriformis (T.c) in sheep at dose of 0.05 mg/kg administered orally; 60-89%; outline: as §2
[33] = test system: Oesophagostomum columbianum; assay: Anthelmintic efficacy against Oseophagostomum columbianum (Oe. c) in sheep at dose of 0.05 mg/kg administered orally; 60-89%; outline: as §2
[34] = test system: Oesophagostomum columbianum; assay: Anthelmintic efficacy against Oseophagostomum columbianum (Oe. c) in sheep at dose of 0.025 mg/kg administered orally; 60-89%; outline: as §2
[35] = test system: Teladorsagia circumcincta; assay: Anthelmintic efficacy against adult Ostertagia circumcincta (O. c) in sheep at dose of 0.05 mg/kg administered orally; 60-89%; outline: as §2
[36] = test system: Teladorsagia circumcincta; assay: Anthelmintic efficacy against immature (EL4) Ostertagia circumcincta (O. c) in sheep at dose of 0.05 mg/kg administered orally; 0-19%
[37] = test system: Cooperia oncophora; assay: Anthelmintic efficacy against immature (EL4) Cooperia oncopphora (C.o) in sheep at dose of 0.025 mg/kg administered orally; 20-59%
[38] = test system: Cooperia oncophora; assay: Anthelmintic efficacy against adult Cooperia oncopphora (C.o) in sheep at dose of 0.025 mg/kg administered orally; 0-19%; outline: as §2
[39] = test system: Haemonchus contortus; assay: Anthelmintic efficacy against adult Haemonchus contortus (H.c) in sheep at dose of 0.025 mg/kg administered orally; 0-19%; outline: as §2
[40] = test system: Teladorsagia circumcincta; assay: Anthelmintic efficacy against adult Ostertagia circumcincta (O. c) in sheep at dose of 0.025 mg/kg administered orally; 60-89%; outline: as §2
[41] = test system: Cooperia oncophora; assay: Anthelmintic efficacy against adult Cooperia oncopphora (C.o) in sheep at dose of 0.1 mg/kg administered orally; 0-19%; outline: as §2
[42] = test system: Haemonchus contortus; assay: Anthelmintic efficacy against adult Haemonchus contortus (H.c) in sheep at dose of 0.05 mg/kg administered orally; 60-89%; outline: as §2
[43] = test system: Teladorsagia circumcincta; assay: Anthelmintic efficacy against immature (EL4) Ostertagia circumcincta (O. c) in sheep at dose of 0.025 mg/kg administered orally; 0-19%
[44] = test system: Trichostrongylus axei; assay: Anthelmintic efficacy against Trichostrongylus axei (T.a) in sheep at dose of 0.05 mg/kg administered orally; 60-89%; outline: as §2
[45] = test system: Cooperia oncophora; assay: Anthelmintic efficacy against immature (EL4) Cooperia oncopphora (C.o) in sheep at dose of 0.05 mg/kg administered orally; 20-59%
[46] = test system: Haemonchus contortus; assay: Anthelmintic efficacy against immature (EL4) Haemonchus contortus (H.c) in sheep at dose of 0.025 mg/kg administered orally; 20-59%
[47] = test system: Haemonchus contortus; assay: Anthelmintic efficacy against immature (EL4) Haemonchus contortus (H.c) in sheep at dose of 0.05 mg/kg administered orally; 60-89%
[48] = test system: Teladorsagia circumcincta; assay: Anthelmintic efficacy against immature (EL4) Ostertagia circumcincta (O. c) in sheep at dose of 0.1 mg/kg administered orally; 0-19
[49] = test system: Trichostrongylus colubriformis; assay: Anthelmintic efficacy against Trichostrongylus colubriformis (T.c) in sheep at dose of 0.025 mg/kg administered orally; 0-19%; outline: as §2

CC[C@H](C)[C@H]1O[C@]2(C=C[C@@H]1C)C[C@@H]1C[C@@H](C/C=C(\C)[C@@H](O[C@H]3C[C@H](OC)[C@@H](O[C@H]4C[C@H](OC)[C@@H](O)[C@H](C)O4)[C@H](C)O3)[C@@H](C)/C=C/C=C3\CO[C@@H]4[C@H](O)C(C)=C[C@@H](C(=O)O1)[C@]34O)O2 [ABAMECTIN COMPONENT B1A]
Efficacy [1]: 60% | Efficacy [2]: >90% | Efficacy [3]: >90% | Efficacy [4]: >90% | Dose [5]: 0.025 mg/kg | Efficacy [6]: >90% | Efficacy [7]: >90% | Efficacy [8]: >90% | Efficacy [9]: >90% | Efficacy [10]: >90% | Efficacy [11]: >90% | Efficacy [12]: 0% | Efficacy [13]: 60% | Efficacy [14]: >90% | Efficacy [15]: >90% | Efficacy [16]: 60% | Efficacy [17]: >90% | Efficacy [18]: 20% | Efficacy [19]: >90% | Efficacy [20]: >90% | Efficacy [21]: >90% | Efficacy [22]: >90% | Efficacy [23]: >90% | Efficacy [24]: >90% | Efficacy [25]: >90% | Efficacy [26]: >90% | Efficacy [27]: 20% | Efficacy [28]: >90%

CC[C@H](C)[C@H]1O[C@]2(CC(O)[C@@H]1C)C[C@@H]1C[C@@H](C/C=C(\C)[C@@H](OC3CC(OC)C(OC4CC(OC)C(O)C(C)O4)C(C)O3)[C@@H](C)/C=C/C=C3\CO[C@@H]4[C@H](OC)C(C)=C[C@@H](C(=O)O1)[C@]34O)O2 (stereo partly specified) [AVERMECTIN A2]
Efficacy [29]: 0% | Efficacy [2]: >90% | Efficacy [30]: 20% | Efficacy [31]: 0% | Dose [5]: 0.05 mg/kg | Efficacy [32]: 60% | Efficacy [9]: >90% | Efficacy [33]: 60% | Efficacy [10]: >90% | Efficacy [34]: 60% | Efficacy [35]: 60% | Efficacy [36]: 0% | Efficacy [37]: 20% | Efficacy [38]: 0% | Efficacy [39]: 0% | Efficacy [17]: >90% | Efficacy [40]: 60% | Efficacy [19]: >90% | Efficacy [41]: 0% | Efficacy [42]: 60% | Efficacy [43]: 0% | Efficacy [44]: 60% | Efficacy [23]: >90% | Efficacy [45]: 20% | Efficacy [46]: 20% | Efficacy [47]: 60% | Efficacy [48]: 0% | Efficacy [49]: 0%
